The test system of data set [1] is Escherichia coli. Put plainly: Antimicrobial activity against Escherichia coli DSM 8579 assessed as growth inhibition at 10 ug per disc after 24 to 48 hrs (reference value: 0 millimeter). Format: functional. Particulars: read-out: DIZ.
The subject of data set [2] is Staphylococcus aureus. Put plainly: Antimicrobial activity against Staphylococcus aureus DSM 25923 assessed as growth inhibition at 20 ug per disc after 24 to 48 hrs (reference value: 0 millimeter). The data set is classed as functional. The settings on record: read-out: DIZ.
Data set [3] concerns Bacillus cereus. Put plainly: Antimicrobial activity against Bacillus cereus DSM 4384 assessed as growth inhibition at 10 ug per disc after 24 to 48 hrs (reference value: 0 millimeter). The data set is classed as functional. The settings on record: read-out: DIZ.
The test system of data set [4] is Escherichia coli. Put plainly: Antimicrobial activity against Escherichia coli DSM 8579 assessed as growth inhibition at 20 ug per disc after 24 to 48 hrs (reference value: 0 millimeter). Format: functional. Particulars: read-out: DIZ.
For data set [5], the system named is Pseudomonas aeruginosa. The data set is described as follows: Antimicrobial activity against Pseudomonas aeruginosa DSM 50071 assessed as growth inhibition at 10 ug per disc after 24 to 48 hrs (reference value: 0 millimeter). Format: functional. Particulars: read-out: DIZ.
Data set [6] concerns Bacillus cereus. Put plainly: Antimicrobial activity against Bacillus cereus DSM 4384 assessed as growth inhibition at 40 ug per disc after 24 to 48 hrs (reference value: 0 millimeter). The data set is classed as functional. The settings on record: read-out: DIZ.
The subject of data set [7] is Bacillus cereus. Put plainly: Antimicrobial activity against Bacillus cereus DSM 4313 assessed as growth inhibition at 20 ug per disc after 24 to 48 hrs (reference value: 0 millimeter). The data set is classed as functional. The settings on record: read-out: DIZ.
In data set [8] the test system is Bacillus cereus. The data set is described as follows: Antimicrobial activity against Bacillus cereus DSM 4313 assessed as growth inhibition at 40 ug per disc after 24 to 48 hrs (reference value: 0 millimeter). Format: functional. Particulars: read-out: DIZ.
A short description of data set [9]: Cytotoxicity against human DeFew cells at 10 to 100 uM by MTT assay. The data set is classed as cell-based. A digest of the protocol: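 DeFew human B-lymphoma cells were maintained in RPMI 1640 with 10% FBS, 1% penicillin/streptomycin and 2 mM L-glutamine, in humidified 5% CO2 at 37 °C. Cells were exposed to 10–100 μM, and viability was read by MTT.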
Data set [10] deals with Bacillus cereus. Put plainly: Antimicrobial activity against Bacillus cereus DSM 4313 assessed per disc after 24 hrs by resazurin dye-based microtiter-plate assay. Format: functional. In short, it runs like this: (§1)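 Resazurin microtiter-plate broth dilution. Samples in DMSO were twofold serially diluted in Mueller-Hinton broth with isosensitized broth and resazurin indicator. Bacteria were added to about 5 × 10^5 cfu/mL. Ciprofloxacin served as positive control and DMSO as negative control. Plates were run in triplicate at 37 °C for 24 h. MIC is the lowest concentration […].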
For orientation: The colour change of resazurin is a common sign of viable cells or microbes.

In data set [11] the test system is Bacillus cereus. Put plainly: Antimicrobial activity against Bacillus cereus DSM 4384 assessed per disc after 24 hrs by resazurin dye-based microtiter-plate assay. The data set is classed as functional. In short, it runs like this: as §1
Data set [12] deals with Escherichia coli. Put plainly: Antimicrobial activity against Escherichia coli DSM 8579 assessed as growth inhibition at 40 ug per disc after 24 to 48 hrs (reference value: 0 millimeter). Format: functional. The settings on record: read-out: DIZ.
The next data set relates to A549. Put plainly: Cytotoxicity against human A549 cells at 10 to 100 uM by MTT assay. The data set is classed as cell-based. Particulars: a549, 100 µM. In short, it runs like this:
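A549 human lung adenocarcinoma cells were kept in DMEM with 10% FBS, 1% penicillin/streptomycin and 2 mM L-glutamine, at 37 °C under 5% CO2. Viability was measured by MTT assay after exposure to 10–100 μM.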
For orientation: Tetrazolium dyes change colour on reduction, which living cells bring about.

The subject of data set [13] is Staphylococcus aureus. Put plainly: Antimicrobial activity against Staphylococcus aureus DSM 25923 assessed as growth inhibition at 40 ug per disc after 24 to 48 hrs (reference value: 0 millimeter). The data set is classed as functional. The settings on record: read-out: DIZ.
In data set [14] the test system is Bacillus cereus. Put plainly: Antimicrobial activity against Bacillus cereus DSM 4384 assessed as growth inhibition at 20 ug per disc after 24 to 48 hrs (reference value: 0 millimeter). Format: functional. Particulars: read-out: DIZ.
Data set [15] relates to Staphylococcus aureus. Put plainly: Antimicrobial activity against Staphylococcus aureus DSM 25923 assessed per disc after 24 hrs by resazurin dye-based microtiter-plate assay. The data set is classed as functional. In short, it runs like this: as §1
The subject of data set [16] is Pseudomonas aeruginosa. The data set is described as follows: Antimicrobial activity against Pseudomonas aeruginosa DSM 50071 assessed as growth inhibition at 20 ug per disc after 24 to 48 hrs (reference value: 0 millimeter). The data set is classed as functional. Particulars: read-out: DIZ.
Data set [17] deals with Plasma. The data set is described as follows: Antioxidant activity in human plasma assessed as inhibition of H2O2-induced lipid peroxidation at 10 uM after 30 mins by TBARS assay relative to control. Format: functional, cell-free. A digest of the protocol:
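Fresh plasma from medication-free donors was incubated for 30 min at 37 °C with compound (0.1–100 μM) plus 2 mM H2O2. Lipid peroxidation was quantified as TBARS. Data are from 5–9 independent experiments, as mean ± SD.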

The test system of data set [18] is Staphylococcus aureus. The data set is described as follows: Antimicrobial activity against Staphylococcus aureus DSM 25923 assessed as growth inhibition at 10 ug per disc after 24 to 48 hrs (reference value: 0 millimeter). The data set is classed as functional. The settings on record: read-out: DIZ.
In data set [19] the test system is Bacillus cereus. Put plainly: Antimicrobial activity against Bacillus cereus DSM 4313 assessed as growth inhibition at 10 ug per disc after 24 to 48 hrs (reference value: 0 millimeter). The settings on record: read-out: DIZ. The data set is classed as functional.
For data set [20], the system named is Plasma. Put plainly: Antioxidant activity in human plasma assessed as inhibition of H2O2/Fe2+-induced lipid peroxidation at 10 uM after 30 mins by TBARS assay relative to control. Format: functional, cell-free. A digest of the protocol: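 Human donor plasma was incubated for 30 min at 37 °C with compound at 10 μM plus 4.7 mM H2O2, 3.8 mM […] and 2.5 mM EDTA. Peroxidation was read as TBARS concentration.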

Data set [21] relates to Pseudomonas aeruginosa. The data set is described as follows: Antimicrobial activity against Pseudomonas aeruginosa DSM 50071 assessed as growth inhibition at 40 ug per disc after 24 to 48 hrs (reference value: 0 millimeter). The data set is classed as functional. Particulars: read-out: DIZ.
In data set [22] the test system is Escherichia coli. The data set is described as follows: Antimicrobial activity against Escherichia coli DSM 8579 assessed per disc after 24 hrs by resazurin dye-based microtiter-plate assay. The data set is classed as functional. In short, it runs like this: as §1
The test system of data set [23] is Pseudomonas aeruginosa. The data set is described as follows: Antimicrobial activity against Pseudomonas aeruginosa DSM 50071 assessed per disc after 24 hrs by resazurin dye-based microtiter-plate assay. Format: functional. A digest of the protocol:
as §1

In data set [24] the test system is Pseudomonas aeruginosa. Put plainly: Antimicrobial activity against Pseudomonas aeruginosa DSM 50071 assessed as growth inhibition at 7 ug per disc after 24 to 48 hrs (reference value: 0 millimeter). The data set is classed as functional. Particulars: read-out: DIZ.
The subject of data set [25] is Bacillus cereus. Put plainly: Antimicrobial activity against Bacillus cereus DSM 4384 assessed as growth inhibition at 7 ug per disc after 24 to 48 hrs (reference value: 0 millimeter). Format: functional. Particulars: read-out: DIZ.
The test system of data set [26] is Escherichia coli. The data set is described as follows: Antimicrobial activity against Escherichia coli DSM 8579 assessed as growth inhibition at 7 ug per disc after 24 to 48 hrs (reference value: 0 millimeter). The data set is classed as functional. Particulars: read-out: DIZ.
For data set [27], the system named is Staphylococcus aureus. Put plainly: Antimicrobial activity against Staphylococcus aureus DSM 25923 assessed as growth inhibition at 7 ug per disc after 24 to 48 hrs (reference value: 0 millimeter). Format: functional. The settings on record: read-out: DIZ.
Data set [28] relates to Bacillus cereus. The data set is described as follows: Antimicrobial activity against Bacillus cereus DSM 4313 assessed as growth inhibition at 7 ug per disc after 24 to 48 hrs (reference value: 0 millimeter). The data set is classed as functional. The settings on record: read-out: DIZ.

The inhibition is the relative decrease from the control value, in per cent. For `O=C1CCc2ccc(O[C@@H]3O[C@H](CO)[C@@H](O)[C@H](O)[C@H]3O)c(c2)-c2cc(ccc2O)C[C@@H](O)[C@H](O)[C@H]1O` (mixture of isomers), the zone of inhibition at 10 µg/disc with Escherichia coli [1], with Bacillus cereus [3], in the data set with Pseudomonas aeruginosa [5], in the data set with Staphylococcus aureus [18] and in the data set with Bacillus cereus [19] was 0 mm throughout. Besides, the zone of inhibition at 20 µg/disc in the data set with Staphylococcus aureus [2], in the data set on Escherichia coli [4], in the data set with Bacillus cereus [7], in the data set on Bacillus cereus [14] and with Pseudomonas aeruginosa [16] was 0 mm each time. The zone of inhibition at 40 µg/disc in the data set with Bacillus cereus [6] stood at 0 mm; with Bacillus cereus [8], 5 mm; in the data set on Escherichia coli [12], 0 mm; in the data set with Staphylococcus aureus [13], 11.3 mm; with Pseudomonas aeruginosa [21] it was 9 mm. Besides, the Activity entry (in data set [9]; in the data set with A549) was “Non-Toxic” throughout. The MIC with Bacillus cereus [10] is 30 µg; in the data set with Bacillus cereus [11] it was 50 µg; against Staphylococcus aureus [15], 30 µg; against Escherichia coli [22], 50 µg; with Pseudomonas aeruginosa [23], 30 µg. The inhibition in the data set on Plasma [17] was found to be 14.7%; in the data set on Plasma [20], 23.3%.
With `O=C1CCc2ccc(O)c(c2)-c2cc(ccc2O)C[C@@H](O)[C@H](O)[C@H]1O` (mixture of isomers), the zone of inhibition at 10 µg/disc was 9.33 mm in the data set on Escherichia coli [1]; 5 mm in the data set with Bacillus cereus [3]; 4.67 mm with Pseudomonas aeruginosa [5]; 0 mm in the data set with Staphylococcus aureus [18]; 5 mm in the data set with Bacillus cereus [19]. In addition, the zone of inhibition at 20 µg/disc with Staphylococcus aureus [2] was found to be 0 mm; in the data set on Escherichia coli [4], 9.67 mm; in the data set on Bacillus cereus [7], 5 mm; in the data set on Bacillus cereus [14], 5 mm; in the data set on Pseudomonas aeruginosa [16] it was 4.67 mm. Further, the zone of inhibition at 40 µg/disc with Bacillus cereus [6] is 10.7 mm; with Bacillus cereus [8], 10.7 mm; in the data set with Escherichia coli [12], 11.7 mm; in the data set on Staphylococcus aureus [13], 5.67 mm; in the data set on Pseudomonas aeruginosa [21], 10.7 mm. The Activity result (in [9]; in the data set with A549) was “Non-Toxic” each time. In addition, the MIC is 4 µg against Bacillus cereus [10]; 4 µg in the data set with Bacillus cereus [11]; 30 µg with Staphylococcus aureus [15]; 10 µg against Escherichia coli [22]; 10 µg in the data set on Pseudomonas aeruginosa [23]. For the same molecule, the figures for the inhibition in the data set on Plasma [17] and in the data set with Plasma [20] were 32.2% and 24.4%, respectively.
As for `CN(C)[C@@H]1C(O)=C(C(N)=O)C(=O)[C@@]2(O)C(O)=C3C(=O)c4c(O)cccc4[C@@](C)(O)[C@H]3C[C@@H]12` [TETRACYCLINE], the zone of inhibition at 7 µg/disc with Pseudomonas aeruginosa [24] came out at 9.67 mm; in the data set with Bacillus cereus [25], 8.67 mm; in the data set with Escherichia coli [26], 12.7 mm; in the data set with Staphylococcus aureus [27], 11.3 mm; in the data set with Bacillus cereus [28] it was 10.3 mm.

The values are drawn from ChEMBL document CHEMBL4190191, “Cyclic Diarylheptanoids from Corylus avellana Green Leafy Covers: Determination of Their Absolute Configurations and Evaluation of Their Antioxidant and Antimicrobial Activities” (J Nat Prod, 2017).
